We go through six compounds from ChEMBL document CHEMBL1795235, “Quercetin diacylglycoside analogues showing dual inhibition of DNA gyrase and topoisomerase IV as novel antibacterial agents” (J Med Chem, 2011).

In brackets after ≈: the same amount, converted by molar mass. Some results are limits rather than exact numbers.

Experiment [1] has as its system Staphylococcus aureus. Briefly: Antibacterial activity against methicillin-resistant Staphylococcus aureus OM584 after 24 hrs by microdilution method. The format is functional. To be noted: OM584, 24 h. In outline: (§1)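 Broth microdilution in Mueller-Hinton broth with 0.85% NaCl, inoculum about 10^5 CFU per 100 μL. Compounds were diluted in water from 25.6 mg/mL stocks to final 2-fold series of 0.062–128 μg/mL. Plates were incubated 24 h at 35 °C. MIC was the lowest concentration at which all triplicate wells were clear, from three independent determinations.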
Background: Dilution methods test growth across graded concentrations, often in twofold steps.

Experiment [2] relates to Enterococcus. Briefly: Antibacterial activity against vancomycin resistant Enterococcus NCTC 12201 after 24 hrs by microdilution method. Format: functional. To be noted: NCTC 12201, 24 h. In outline: as §1
The test system of experiment [3] is Staphylococcus aureus. Nature of the experiment: Antibacterial activity against methicillin-susceptible Staphylococcus aureus 209P after 24 hrs by microdilution method. Format: functional. The essentials:
as §1

Experiment [4] deals with Pseudomonas aeruginosa. Nature of the experiment: Antibacterial activity against Pseudomonas aeruginosa PAO1 after 24 hrs by microdilution method. Format: functional. Conditions: PAO1, 24 h. In outline:
(§2)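 Broth microdilution in Mueller-Hinton broth with 0.85% NaCl, inoculum about 10^5 CFU per 100 μL. Compounds diluted from 25.6 mg/mL stocks in water to 2-fold series, final 0.062–128 μg/mL. […] Three independent determinations.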

The test system of experiment [5] is Staphylococcus aureus. Briefly: Antibacterial activity against vancomycin-intermediate Staphylococcus aureus Mu50 after 24 hrs by microdilution method. The format is functional. To be noted: Mu50, 24 h. The essentials:
as §1

The test system of experiment [6] is Streptococcus pneumoniae. Nature of the experiment: Antibacterial activity against Streptococcus pneumoniae R6 after 24 hrs by microdilution method. Format: functional. Conditions: R6, 24 h. In outline: as §2
The subject of experiment [7] is Staphylococcus aureus. Briefly: Antibacterial activity against methicillin-resistant Staphylococcus aureus COL after 24 hrs by microdilution method. The format is functional. The essentials: as §1
Experiment [8] concerns Escherichia coli. Nature of the experiment: Antibacterial activity against Escherichia coli K-12 after 24 hrs by microdilution method. Conditions: K-12, 24 h. Format: functional. In outline:
as §2

Experiment [9] can be described thus: Inhibition of Escherichia coli DNA gyrase assessed as inhibition of pBR322 supercoiling by densitometry. In outline: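 One unit of E. coli gyrase with 0.5 μg relaxed pBR322 DNA, 37 °C, 30 min. Stopped with sucrose/EDTA dye, run on 1.0% agarose in TAE. IC50 from densitometry via log-interpolation equation.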
Experiment [10] can be described thus: Inhibition of Staphylococcus aureus DNA Topoisomerase 4-mediated decatenation of kDNA after 30 mins by densitometry. In outline:
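Purchased S. aureus topoIV, one unit with 200 ng kDNA, 37 °C, 30 min. Products resolved on 1.0% agarose in TAE. IC50 of decatenation from densitometry by interpolation equation, at least three determinations.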

The nature of experiment [11]: Inhibition of Escherichia coli DNA topoisomerase 4 subunit ParC/DNA topoisomerase 4 subunit ParE-mediated decatenation of kDNA by densitometry. In outline:
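Purchased E. coli topoIV kit enzyme, one unit with 200 ng kDNA, 37 °C, 30 min. Buffer: 50 mM HEPES-KOH pH 7.6, 5 mM magnesium acetate, 100 mM potassium glutamate, 10 mM DTT, 1 mM ATP, 40% glycerol. Gel on 1.0% agarose in TAE. IC50 of decatenation from densitometry by interpolation equation, at least three determinations.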

Experiment [12] relates to Enterococcus. Briefly: Antibacterial activity against vancomycin resistant Enterococcus FN-1 after 24 hrs by microdilution method. The format is functional. To be noted: FN-1, 24 h. The essentials: as §1
Experiment [13] deals with Staphylococcus aureus. Nature of the experiment: Antibacterial activity against methicillin-resistant Staphylococcus aureus N315 after 24 hrs by microdilution method. Format: functional. To be noted: N315, 24 h. The essentials:
as §1

Experiment [14] relates to Staphylococcus aureus. Briefly: Antibacterial activity against methicillin-resistant Staphylococcus aureus OM481 after 24 hrs by microdilution method. The format is functional. To be noted: OM481, 24 h. The essentials: as §1

The MIC is the smallest concentration in the dilution series that meets the test's criterion for growth inhibition. A higher MIC goes with a less susceptible organism. By IC50 is commonly meant the point on the concentration scale where inhibition reaches its midpoint. Regarding `O=C(CCc1ccc(O)cc1)OC[C@H]1O[C@@H](Oc2c(-c3ccc(O)c(O)c3)oc3cc(O)cc(O)c3c2=O)[C@H](OC(=O)CCc2ccc(O)cc2)[C@@H](O)[C@H]1O`, the MIC is 1 µg/mL (≈ 1.31 µM) in [1]; 4 µg/mL (≈ 5.26 µM) in [2]; 2 µg/mL (≈ 2.63 µM) in experiment [3]; above 128 µg/mL in [4]; 2 µg/mL (≈ 2.63 µM) in experiment [5]; 4 µg/mL (≈ 5.26 µM) in [6]. Further, the minimal inhibitory concentration (MIC) in experiment [7] was 4 µg/mL (≈ 5.26 µM); in experiment [8], above 128 µg/mL; in experiment [12], 4 µg/mL (≈ 5.26 µM); in [13], 2 µg/mL (≈ 2.63 µM); in [14] it was 1 µg/mL (≈ 1.31 µM). Also, the results for the IC50 in experiment [9], in experiment [10] and in experiment [11] were 2390 nM, 1590 nM and 10900 nM, respectively.
On to `O=c1c(O[C@@H]2O[C@H](CO)[C@H](O)[C@H](O)[C@H]2O)c(-c2ccc(O)c(O)c2)oc2cc(O)cc(O)c12` [HYPEROSIDE], for which the MIC is above 128 µg/mL in experiment [1]; above 128 µg/mL in [2]; above 128 µg/mL in experiment [3]; 32 µg/mL (≈ 68.9 µM) in [4]; above 128 µg/mL in experiment [5]; above 128 µg/mL in experiment [6]. For the same compound, the MIC in experiment [7] was above 128 µg/mL; in experiment [8], 16 µg/mL (≈ 34.5 µM); in experiment [12], above 128 µg/mL; in [13], above 128 µg/mL; in [14], above 128 µg/mL. In addition, the IC50 came out at 100 nM in experiment [9], 70 nM in [10] and 3070 nM in [11].
In the case of `O=C(CCc1ccc(F)cc1)OC[C@H]1O[C@@H](Oc2c(-c3ccc(O)c(O)c3)oc3cc(O)cc(O)c3c2=O)[C@H](O)[C@@H](O)[C@H]1O`, the minimal inhibitory concentration (MIC) in experiment [1] was 16 µg/mL (≈ 26 µM); in experiment [2] it was 16 µg/mL (≈ 26 µM); in experiment [3], 16 µg/mL (≈ 26 µM); in [4] it was above 128 µg/mL; in experiment [5] it was 32 µg/mL (≈ 52.1 µM); in [6], 32 µg/mL (≈ 52.1 µM). Further, the MIC in experiment [7] was 32 µg/mL (≈ 52.1 µM); in experiment [8], above 128 µg/mL; in experiment [12], 16 µg/mL (≈ 26 µM); in experiment [13], 16 µg/mL (≈ 26 µM); in experiment [14], 16 µg/mL (≈ 26 µM). Also, the IC50 in [9] was determined as 1400 nM; in experiment [10], 2990 nM; in experiment [11], 11500 nM.
Turning to `O=c1c(O)c(-c2ccc(O)c(O)c2)oc2cc(O)cc(O)c12` [QUERCETIN], the MIC in experiment [1], in experiment [2], in experiment [3], in [4], in [5] and in [6] was above 128 µg/mL each time. Moreover, the MIC was above 128 µg/mL in [7]; 64 µg/mL (≈ 212 µM) in experiment [8]; above 128 µg/mL in experiment [12]; above 128 µg/mL in experiment [13]; above 128 µg/mL in experiment [14]. Besides, the IC50 worked out at 140 nM in experiment [9] and 6420 nM in [11].
For the compound `Cc1ccc(CCC(=O)OC[C@H]2O[C@@H](Oc3c(-c4ccc(O)c(O)c4)oc4cc(O)cc(O)c4c3=O)[C@H](OC(=O)CCc3ccc(C)cc3)[C@@H](O)[C@H]2O)cc1`, the MIC in experiment [1] is 0.25 µg/mL (≈ 0.33 µM); in experiment [2] it was 0.5 µg/mL (≈ 0.661 µM); in experiment [3] it was 0.25 µg/mL (≈ 0.33 µM); in experiment [4], above 128 µg/mL; in [5], 0.5 µg/mL (≈ 0.661 µM); in experiment [6], 0.25 µg/mL (≈ 0.33 µM). Besides, the MIC in [7] was 1 µg/mL (≈ 1.32 µM); in [8], above 128 µg/mL; in experiment [12], 0.5 µg/mL (≈ 0.661 µM); in experiment [13] it was 0.25 µg/mL (≈ 0.33 µM); in [14] it was 0.25 µg/mL (≈ 0.33 µM). Besides, the IC50 in experiment [9] stood at 2090 nM; in experiment [10], 1490 nM; in experiment [11], 9460 nM.
`CCCc1ccc(C(=O)OC[C@H]2O[C@@H](Oc3c(-c4ccc(O)c(O)c4)oc4cc(O)cc(O)c4c3=O)[C@H](OC(=O)c3ccc(CCC)cc3)[C@@H](O)[C@H]2O)cc1`: the MIC in [1] is 4 µg/mL (≈ 5.29 µM); in [2], 4 µg/mL (≈ 5.29 µM); in [3], 2 µg/mL (≈ 2.64 µM); in [4] it was above 128 µg/mL; in experiment [5], 4 µg/mL (≈ 5.29 µM); in experiment [6], 2 µg/mL (≈ 2.64 µM). Besides, the MIC in experiment [7] is 16 µg/mL (≈ 21.1 µM); in experiment [8] it was above 128 µg/mL; in experiment [12] it was 8 µg/mL (≈ 10.6 µM); in experiment [13], 2 µg/mL (≈ 2.64 µM); in experiment [14], 4 µg/mL (≈ 5.29 µM). Besides, the IC50 came out at 770 nM in experiment [9], 1930 nM in experiment [10] and 10900 nM in [11].
